Experimental data from ChEMBL document CHEMBL3046507, “Synthesis and herbicidal activities of novel 3-N-substituted amino-6-methyl-4-(3-trifluoromethylphenyl)pyridazine derivatives” (2008).

Key:
Amaranthus retroflexus [1] = test: Herbicidal activity against Amaranthus retroflexus assessed as inhibition of fresh plant weight at 750 g/ha using postemergence protocol measured after 24 days under green house conditions; conditions: post-emergence
[2] = tested on: Brassica rapa subsp. oleifera; test: Herbicidal activity against Brassica rapa subsp. oleifera assessed as inhibition of fresh plant weight at 750 g/ha using preemergence protocol measured after 24 days under green house conditions; conditions: pre-emergence
Spirodela polyrhiza [3] = test: Inhibition of chlorophyll in Spirodela polyrhiza fronds at 10 ug/mL using light intensity of 45 uE/m2/s measured after 7 days; assay type: functional; conditions: 168 h
Outline: (§1)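 Giant duckweed assay. Compound in DMF dropped onto filter paper, solvent evaporated 15 min, paper placed in flask with 15 mL fresh medium and shaken >10 min. 10 fronds inoculated per flask and grown 7 days at 23-26 °C, 16 h light/8 h dark, ca. 45 µE m^-2 s^-1. DMF plus medium served as control. Chl extracted in 96% ethanol overnight at 4 °C; OD read at 665 and 649 nm; content expressed as percent of control.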

Amaranthus retroflexus [4] = test: Herbicidal activity against Amaranthus retroflexus assessed as inhibition of fresh plant weight at 750 g/ha using preemergence protocol measured after 24 days under green house conditions; conditions: pre-emergence
Digitaria [5] = test: Herbicidal activity against Digitaria adscendens assessed as inhibition of fresh plant weight at 750 g/ha using preemergence protocol measured after 24 days under green house conditions; conditions: in Digitaria adscendens, pre-emergence
Spirodela polyrhiza [6] = test: Inhibition of chlorophyll in Spirodela polyrhiza fronds at 1 ug/mL using light intensity of 45 uE/m2/s measured after 7 days; assay type: functional; conditions: 168 h
Outline: as §1

Digitaria [7] = test: Herbicidal activity against Digitaria adscendens assessed as inhibition of fresh plant weight at 750 g/ha using postemergence protocol measured after 24 days under green house conditions; conditions: in Digitaria adscendens, post-emergence
Echinochloa crus-galli [8] = test: Herbicidal activity against Echinochloa crus-galli (barnyard grass) assessed as inhibition of fresh plant weight at 750 g/ha using postemergence protocol measured after 24 days under green house conditions; conditions: post-emergence
Echinochloa crus-galli [9] = test: Herbicidal activity against Echinochloa crus-galli (barnyard grass) assessed as inhibition of fresh plant weight at 750 g/ha using preemergence protocol measured after 24 days under green house conditions; conditions: pre-emergence
[10] = tested on: Brassica rapa subsp. oleifera; test: Herbicidal activity against Brassica rapa subsp. oleifera assessed as inhibition of fresh plant weight at 750 g/ha using postemergence protocol measured after 24 days under green house conditions; conditions: post-emergence

Row | SMILES | inhibition at 750 g/ha (Amaranthus retroflexus [1]) | inhibition at 750 g/ha [2] | inhibition at 10 µg/mL (Spirodela polyrhiza [3]) | inhibition at 750 g/ha (Amaranthus retroflexus [4]) | inhibition at 750 g/ha (Digitaria [5]) | inhibition at 1 µg/mL (Spirodela polyrhiza [6]) | inhibition at 750 g/ha (Digitaria [7]) | inhibition at 750 g/ha (Echinochloa crus-galli [8]) | inhibition at 750 g/ha (Echinochloa crus-galli [9]) | inhibition at 750 g/ha [10]
1 | Cc1cc(-c2cccc(C(F)(F)F)c2)c(NCc2ccc(Cl)cc2)nn1 | 44% | 7% | 85% | 3% | 0% | 25% | 18% | 15% | 9% | 27%
2 | Cc1cc(-c2cccc(C(F)(F)F)c2)c(NCc2ccccc2Cl)nn1 | 33% | 0% | 90% | 36% | 1% | 73% | 29% | 26% | 3% | 34%
3 | Cc1cc(-c2cccc(C(F)(F)F)c2)c(NC(C)c2ccccc2)nn1 (stereo not given) | 7% | 12% | 63% | 10% | 12% | 31% | 54% | 43% | 10% | 0%
4 | Cc1cc(-c2cccc(C(F)(F)F)c2)c(NC(C)c2ccc(F)cc2)nn1 (stereo not given) | 1% | 13% | 79% | 1% | 28% | 47% | 57% | 0% | 14% | 0%
5 | Cc1cc(-c2cccc(C(F)(F)F)c2)c(NC(C)c2ccc(Cl)cc2)nn1 (stereo not given) | 17% | 2% | 23% | 16% | 11% | 15% | 67% | 27% | 13% | 8%
6 | Cc1cc(-c2cccc(C(F)(F)F)c2)c(NCCc2ccccc2)nn1 | 30% | 0% | 100% | 16% | 27% | 100% | 11% | 13% | 4% | 45%
7 | Cc1cc(-c2cccc(C(F)(F)F)c2)c(Nc2ccccc2C)nn1 | 38% | 7% | 83% | 0% | 11% | 65% | 1% | 10% | 0% | 86%
8 | Cc1ccc(Nc2nnc(C)cc2-c2cccc(C(F)(F)F)c2)c(C)c1 | 0% | 10% | 72% | 0% | 7% | 69% | 11% | 25% | 0% | 22%
9 | COc1ccccc1Nc1nnc(C)cc1-c1cccc(C(F)(F)F)c1 | 30% | 9% | 82% | 4% | 0% | 62% | 0% | 11% | 0% | 6%
10 | COc1ccc(Nc2nnc(C)cc2-c2cccc(C(F)(F)F)c2)cc1 | 27% | 13% | 100% | 55% | 2% | 100% | 89% | 28% | 5% | 44%
11 | Cc1cc(-c2cccc(C(F)(F)F)c2)c(Nc2ccccc2Cl)nn1 | 41% | 9% | 100% | 10% | 0% | 82% | 19% | 24% | 2% | 93%
12 | Cc1cc(-c2cccc(C(F)(F)F)c2)c(Nc2cccc(Cl)c2)nn1 | 38% | 3% | 100% | 12% | 0% | 100% | 5% | 7% | 0% | 63%
13 | Cc1cc(-c2cccc(C(F)(F)F)c2)c(Nc2cccc(Br)c2)nn1 | 30% | 14% | 100% | 0% | 0% | 100% | 0% | 0% | 0% | 17%
14 | Cc1cc(-c2cccc(C(F)(F)F)c2)c(Nc2ccc(Br)cc2)nn1 | 45% | 26% | 63% | 54% | 14% | 59% | 26% | 13% | 15% | 36%
15 | Cc1cc(-c2cccc(C(F)(F)F)c2)c(Nc2ccc(OC(F)(F)F)cc2)nn1 | 26% | 0% | 83% | 35% | 5% | 65% | 35% | 21% | 0% | 50%
16 | Cc1cc(-c2cccc(C(F)(F)F)c2)c(NCc2ccccc2)nn1 | 27% | 0% | 86% | 4% | 7% | 83% | 23% | 8% | 0% | 30%
17 | Cc1ccc(CNc2nnc(C)cc2-c2cccc(C(F)(F)F)c2)cc1 | 2% | 16% | 74% | 31% | 64% | 34% | 54% | 0% | 78% | 20%
18 | COc1ccc(CNc2nnc(C)cc2-c2cccc(C(F)(F)F)c2)cc1 | 18% | 0% | 84% | 2% | 0% | 51% | 8% | 0% | 22% | 14%
19 | Cc1cc(-c2cccc(C(F)(F)F)c2)c(NCc2ccccc2F)nn1 | 44% | 24% | 81% | 8% | 0% | 77% | 24% | 10% | 0% | 49%
